{"data": "Published values from different studies", "target": "Discoidin domain-containing receptor 2 (DDR2, Homo sapiens, UniProt Q16832)", "One construct used (Q16832 22-855)": "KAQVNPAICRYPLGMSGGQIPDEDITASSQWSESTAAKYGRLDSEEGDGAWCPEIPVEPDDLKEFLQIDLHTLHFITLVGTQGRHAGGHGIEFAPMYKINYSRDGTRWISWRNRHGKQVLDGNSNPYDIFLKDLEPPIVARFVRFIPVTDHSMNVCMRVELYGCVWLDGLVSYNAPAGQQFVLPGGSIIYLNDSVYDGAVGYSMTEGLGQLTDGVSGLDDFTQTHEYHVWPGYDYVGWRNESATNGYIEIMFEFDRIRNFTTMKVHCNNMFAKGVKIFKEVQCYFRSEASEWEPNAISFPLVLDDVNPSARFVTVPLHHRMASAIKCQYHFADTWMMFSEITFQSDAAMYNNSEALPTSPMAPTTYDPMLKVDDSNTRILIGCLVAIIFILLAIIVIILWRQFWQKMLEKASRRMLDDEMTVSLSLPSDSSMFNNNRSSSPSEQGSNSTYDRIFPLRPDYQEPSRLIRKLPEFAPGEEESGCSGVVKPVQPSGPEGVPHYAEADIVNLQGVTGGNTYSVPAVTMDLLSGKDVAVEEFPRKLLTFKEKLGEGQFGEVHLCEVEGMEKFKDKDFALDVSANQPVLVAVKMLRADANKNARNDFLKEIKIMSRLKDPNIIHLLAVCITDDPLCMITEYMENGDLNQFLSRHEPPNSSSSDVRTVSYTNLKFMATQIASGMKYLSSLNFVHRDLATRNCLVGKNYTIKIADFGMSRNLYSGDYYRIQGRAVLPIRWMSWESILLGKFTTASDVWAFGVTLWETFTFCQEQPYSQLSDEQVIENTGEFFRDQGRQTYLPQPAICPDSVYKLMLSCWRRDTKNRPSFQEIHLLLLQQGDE", "note": "Compare with care: the assays were run in different laboratories."}
{"SMILES": "O=C(c1ccc(Nc2ncc(Cl)c(-c3cc4ccccc4s3)n2)cc1)N1CCC(N2CCCC2)CC1", "read-out": "binding", "technique": "competition with immobilised ligand", "tested at": "1 µM", "remaining binding [%]": 23}
{"SMILES": "CN(c1nccc(-c2cnn3ncccc23)n1)C1CC1", "read-out": "binding", "tested at": "1 µM", "remaining binding [%]": 100}
{"SMILES": "COc1cnc(Nc2cccc(S(N)(=O)=O)c2)nc1N1CCN(c2ccccc2)CC1", "read-out": "binding", "technique": "competition with immobilised ligand", "tested at": "1 µM", "remaining binding [%]": 66}
{"SMILES": "FC(F)(F)Oc1cccc(-c2cnc3ccc(-c4ccncc4)nn23)c1", "read-out": "cell-free assay", "technique": "competition with immobilised ligand", "tested at": "5 µM", "remaining binding [%]": 55}
{"SMILES": "F[C@@H]1CCN(c2nccc(-c3cnn4ncccc34)n2)C1", "read-out": "binding", "tested at": "1 µM", "remaining binding [%]": 91}
{"SMILES": "O=C(O)c1cc(-c2ccc(C3CCNCC3)cc2)c2ccc(-c3ccc(C(F)(F)F)cc3)cc2c1", "read-out": "cell-free assay", "technique": "competition with immobilised ligand", "tested at": "1 µM", "remaining binding [%]": 100}
{"SMILES": "O=C(NCCCN1CCOCC1)c1ccc(Nc2nccc(-c3cc4ccccc4s3)n2)cc1", "read-out": "binding", "technique": "competition with immobilised ligand", "tested at": "1 µM", "remaining binding [%]": 43}
{"SMILES": "CN(C)CC#Cc1ccc(OCCCc2sc(N3CCc4cccc(C(=O)Nc5nc6ccccc6s5)c4C3)nc2C(=O)O)c(F)c1", "read-out": "cell-free assay", "technique": "competition with immobilised ligand", "tested at": "1 µM", "remaining binding [%]": 83}
{"SMILES": "CCN1CCN(Cc2ccc(C(=O)Nc3ccc(C)c(Oc4ccc5c(c4)CC(=O)N5)c3)cc2C(F)(F)F)CC1", "read-out": "binding", "technique": "competition with immobilised ligand", "tested at": "1 µM", "remaining binding [%]": 14}
{"SMILES": "CC(C)(O)c1cncc(-c2nc3ccc(F)cc3n2C2CC2)c1", "read-out": "cell-free assay", "technique": "competition with immobilised ligand", "tested at": "1 µM", "remaining binding [%]": 100}
{"SMILES": "N[C@@H]1CCN(c2nccc(-c3cnn4ncccc34)n2)C1", "read-out": "binding", "tested at": "1 µM", "remaining binding [%]": 100}
{"SMILES": "CNC(=O)[C@@H]1CC[C@@H](n2c(-c3ccc4cnccc4c3)nc3ccc(C(=O)NCc4cccc(C(N)=O)c4)cc32)C1", "read-out": "binding", "technique": "competition with immobilised ligand", "tested at": "1 µM", "remaining binding [%]": 93}
{"SMILES": "c1cncc(-c2cccc(Nc3nccc(NC4CCCCC4)n3)c2)c1", "read-out": "binding", "technique": "competition with immobilised ligand", "tested at": "10 µM", "remaining binding [%]": 86}
{"SMILES": "CC1CCCN1c1nccc(-c2cnn3ncccc23)n1 (centres unmarked)", "read-out": "binding", "tested at": "1 µM", "remaining binding [%]": 100}
{"SMILES": "O=c1nc(-c2ccccn2)sc2ccccc12", "read-out": "cell-free assay", "technique": "competition with immobilised ligand", "tested at": "1 µM", "remaining binding [%]": 100}
{"SMILES": "O=C(NCC1CCOCC1)c1n[nH]cc1NC(=O)c1c(F)cccc1F", "read-out": "binding", "technique": "competition with immobilised ligand", "tested at": "1 µM", "remaining binding [%]": 100}
{"SMILES": "CCCOc1ccc([C@H]2[C@H](C(=O)O)[C@@H](c3ccc4c(c3)OCO4)CN2CC(=O)Nc2c(CC)cccc2CC)cc1", "read-out": "cell-free assay", "technique": "competition with immobilised ligand", "tested at": "1 µM", "remaining binding [%]": 71}
{"SMILES": "O=C(c1ccc(Nc2ncc(Cl)c(-c3ccc(Cl)s3)n2)cc1)N1CCC(N2CCCC2)CC1", "read-out": "binding", "technique": "competition with immobilised ligand", "tested at": "1 µM", "remaining binding [%]": 33}
{"SMILES": "CN(C)c1nccc(-c2cnn3ncccc23)n1", "read-out": "binding", "tested at": "1 µM", "remaining binding [%]": 100}
{"SMILES": "CS(=O)(=O)NCC[C@H](NC(=O)c1cncc2c1cnn2-c1ccc(F)cc1)c1ccnc(S(C)(=O)=O)c1", "read-out": "cell-free assay", "technique": "competition with immobilised ligand", "tested at": "1 µM", "remaining binding [%]": 100}
